# In the library only some 3.1% were active in any assay of this set; here they are far more common.
# Calb FLC = affects C. albicans growth with fluconazole. growth inhibition, % (no concentration beside the values). C. albicans CaCi-2 (fluconazole-resistant clinical isolate) + fluconazole, Alamar Blue growth, 48 h. AID 1979. 300,000 compounds, 0.57% hits;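 active = growth inhibition above about 58% in most replicates, limit read from the data, passing the limit was not always enough; inconclusive = exactly half the replicates above a set limit; inactive = most replicates below a set limit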;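 also: all wells also contain fluconazole at 8 µg/ml as a sub-toxic cotreatment; 0% = median of DMSO wells and 100% = median of geldanamycin control wells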
# T cruzi repl = T. cruzi replication inhibition; T. cruzi beta-gal in NIH3T3, luminescence, 90 h; inhibition, % (no concentration beside the values); 300,000 compounds, 1.4% hits;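 active = mean inhibition across valid replicates above about 55%, limit read from the data; inconclusive = mean below that limit but half or more replicates reach it; inactive = mean below it, under half of replicates reach it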;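 also: signal also drops with host cell toxicity which is not excluded here; 0% = plate median of DMSO wells and 100% = zero luminescence signal; higher percent means less beta-gal luminescence so fewer parasites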
#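 Assay system: NIH/3T3 host cells with β-galactosidase reporter T. cruzi; input: 5,000 host fibroblasts per well; compound: single 50 nL compound addition per well in DMSO; timing: ≥90 h infection period, 3 h prior cell attachment; measured by: GalScreen β-gal luminescence, detergent lysis, 60 min; evaluation: percent inhibition of parasite-derived β-gal signal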
# A1 inh = inhibitors of the anti-apoptotic protein A1, read as caspase activation. MEF A1-2A-BIM cells, Caspase-Glo 3/7 luminescence, 3 h; percent of clofoctol response, vehicle zero. caspase activation, % (test concentration not listed). 330,000 compounds, 0.066% hits;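 active = over half of replicate activation scores above 10%, or exactly half above 10 with the replicate mean above 10; inconclusive = replicate mean below 10 yet half the replicates above 10; inactive = over half of replicates below 10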
# CSC inhib = blocks cancer stem cells. cancer stem cell-like cells viability, luminescence. inhibition, % at 7.5 µM. 300,000 compounds, 1.1% hits; in the data active = inhibition above about 75%; inconclusive = no clear call, values can overlap the other calls; tested in HMLE shEcad cells
# Beta apoptosis = beta cell apoptosis inhibition; AID 435005; protection from apoptosis, % (no concentration beside the values); INS-1E cytokine-induced death, ATP luminescence, 48 h; percent of positive-control rescue, neutral wells zero; 300,000 compounds, 0.8% hits;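 active = Every replicate reaches about 75%, or at least half do and their mean reaches it too, limit read from the data; inconclusive = At least half of replicates reach the limit but their mean does not; inactive = Under half of replicates reach the limit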;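 also: 0% = cytokine-treated negative control wells and 100% = positive control rescue; higher means more ATP so stronger rescue from cytokine killing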
# H9c2 TAG inh = reduces triacylglycerol accumulation in H9c2 cells | inhibition, % at 12.5 µM | Nile Red lipid (TAG) fluorescence; cells loaded with 200 µM oleic acid | 230,000 compounds, 0.66% hits | AID 651582;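 active = pattern-corrected inhibition of lipid staining of at least 50% with the nuclear-stain viability signal not falling by more than 50%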;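 also: 0% = DMSO wells and 100% = triacsin C control wells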
# * = called active by the depositor; ? = inconclusive; · = no result given.
SMILES,Calb FLC,T cruzi repl,A1 inh,CSC inhib,Beta apoptosis,H9c2 TAG inh
O=C(O)c1cccc(-c2csc(C(O)c3ccccc3)n2)c1 (stereo unspecified),·,·,·,·,·,-9.5
N#C/C(=C\c1ccc(N2CCOCC2)cc1)c1ccccc1,87.4*,-7.5,-1.1,17.2,5.9,·
CC(C)[C@H](NS(=O)(=O)c1ccccc1F)C(=O)NC1CCCCC1,·,·,-1.2,8.4,-2.5,7.8
N#Cc1cc(-c2ccc(Cl)cc2)cnc1Sc1ccccc1,-7.0,56.4*,-0.8,-4.8,4.1,·
Cc1ccnc(NC(c2ccsc2)c2ccc3ccc(C)nc3c2O)c1 (stereo unspecified),-6.1,62.6*,0.1,20.3,-49.2,9.0
CCCC(=O)NC(c1ccco1)c1cc([N+](=O)[O-])c2cccnc2c1O (stereo unspecified),109.0*,-12.9,-0.2,77.4*,-8.1,-0.7
CCCN1CCC(N(C)CCc2ccc(OC)c(OC)c2)CC1,11.3,56.1*,-0.3,-0.7,1.2,·
Cc1cc(NCCCn2ccnc2)n2nc(-c3ccc(Cl)cc3)cc2n1,37.0,25.3,0.4,26.8,15.5,-3.6
CCOC(=O)c1sc(-c2ccccc2)cc1NC(=O)Nc1ccccc1,1.4,55.1*,0.0,66.0,-0.9,26.9
CCCCNc1c(-c2ccc(-c3cccc(Cl)c3)cc2)nc2ccc(Cl)cn12,·,·,0.8,38.5,13.3,·
CCOC(=O)c1c(C)[nH]c(C)c1C(=O)CSc1nc2ccccc2c(=O)n1-c1ccc(CC)cc1,-16.1,43.1,-0.7,17.0,109.9*,·
CC(NC(=O)C(NS(=O)(=O)c1cccc2nsnc12)C(C)C)c1ccccc1 (stereo unspecified),9.7,14.6,0.1,1.6,-6.3,1.7
COc1ccc2c(c1)c(CC(=O)Nc1cc(C)ccc1C)c(C)n2C(=O)c1ccc(Cl)cc1,0.8,59.7*,-1.2,9.2,4.0,·
Cc1ccc(-n2nnnc2-c2ccccc2)cc1,22.3,-5.3,0.2,3.4,1.5,11.6
COc1cc(OC)c(OC)cc1/C=N/NC(=O)CCc1c(C)n[nH]c1C,-1.8,-8.5,1.9,-7.1,-1.9,-31.1
Cc1ccc([C@H]2N[C@]3(CCCN(Cc4ccc(Cl)cc4)C3=O)[C@H]3C(=O)N(Cc4ccccc4)C(=O)[C@@H]23)cc1,·,·,·,·,·,7.6
O=C1CCC(C(=O)Nc2ccc([N+](=O)[O-])cc2)N1 (stereo unspecified),·,·,0.6,-9.6,-1.9,-14.8
O=C(Nc1nc2ccccc2s1)c1cc(-c2ccccc2)nn1-c1ccccc1,-0.1,20.7,0.6,44.2,111.4*,·
c1ccc(C2=NN(c3ccccc3)CC2)cc1,-3.5,15.4,-5.8,-10.2,2.2,-5.8
CN1CCN(CC(O)COC(c2ccccc2)c2ccccc2)CC1 (stereo unspecified),-10.1,60.8*,-1.7,·,-2.1,·
COc1ccc(-c2nsc3c(N4CCN(C(=O)c5ccco5)CC4)ncnc23)cc1,21.0,-16.9,-0.1,0.3,·,-11.8
Cc1cc(C)n(CC(=O)N/N=C/c2cccs2)n1,-11.2,14.1,1.3,·,1.8,·
Brc1cc(Br)c2ncnc(N3CCCCC3)c2c1,-10.0,1.7,0.1,83.6*,13.2,-2.7
c1ccc(N2CCN(CC3CCCCC3)CC2)cc1,-4.1,-5.7,0.5,97.3*,138.6*,-3.2
O=C(/C=C/c1ccco1)NCC1OCCc2ccccc21 (stereo unspecified),-1.9,-2.2,1.0,111.3*,107.4*,3.0
SMILES,Calb FLC,T cruzi repl,A1 inh,CSC inhib,Beta apoptosis,H9c2 TAG inh
Cc1nnc(NC(=O)CSc2ncnc3c2cnn3-c2ccccc2C)s1,84.6*,-5.3,0.1,-0.9,-3.0,·
CC(=O)c1cccc(Nc2cc(C)nc3ccc(C)cc23)c1,-3.8,7.5,0.3,-1.8,9.6,-8.7
CC(=O)Nc1c(Cl)cc2c(c1Cl)Cc1cc(C#N)ccc1-2,·,·,·,·,·,19.8
C/C(CCN1CCCCc2nc(C)c(C)cc21)=N\O[C@@H](C)CN1CCCCc2nc(C)c(C)cc21,-10.9,11.3,-0.1,30.1,-6.7,·
Cc1ccc(CCN2CC(C(=O)NCCCN(C)Cc3ccccc3)CC2=O)cc1 (stereo unspecified),-1.5,62.8*,0.4,-5.3,-9.2,·
O=C1C=C(c2ccc(F)cc2OCc2ccccc2)C[C@@H](c2ccc(Cl)cc2)C1,·,·,-0.5,6.3,110.8*,-26.2
Cc1ccc(S(=O)(=O)N(CC(=O)Nc2ccc(Cl)c([N+](=O)[O-])c2)C2CCCCC2)cc1,-4.6,58.6*,-0.2,22.1,42.4,·
OCCNc1nc(-c2ccccc2)nc2c1oc1ccccc12,1.6,1.9,-0.2,-4.3,-4.1,0.5
Cc1ccc(SCCNC(=S)Nc2cc(C)cc(C)c2)cc1,1.4,15.6,-0.2,-7.1,-7.7,-41.7
Cc1ccc(CN2C3=NCCCN3c3ccccc32)cc1,·,·,-0.1,-0.6,2.0,5.6
COc1ccc(C(=O)CSc2nnc(CN3CCCCC3)n2-c2ccc(Cl)cc2)cc1OC,24.7,-6.4,0.9,140.1*,-18.7,·
Cc1ccc(S(=O)(=O)N(C)CC(=O)N2CC(C)OC(C)C2)cc1 (stereo unspecified),6.5,-14.4,?,-6.2,0.6,11.7
CCc1ccc(C(=O)CSC2=C(C#N)C(c3ccco3)C(C(C)=O)=C(C)N2)cc1 (stereo unspecified),20.9,47.2,-0.1,79.6*,110.1*,·
CC(=O)N1CCN(C(=O)c2ccc(Cl)c(S(=O)(=O)N3CCc4ccccc43)c2)CC1,·,·,0.2,·,-4.2,-5.1
CCOC(=O)c1ccccc1OCc1cc(/C=N/NC(=O)c2cccnc2)ccc1OC,0.9,1.1,-0.1,1.0,-4.6,-12.2
O=C(c1cnn2c(C(F)F)cc(-c3ccccc3)nc12)N1CCCCC1c1cccnc1 (stereo unspecified),7.2,50.9,-0.9,-5.6,-4.4,14.3
CC1(NC(=O)c2ccccc2)CCN(CCCc2ccccc2)C1=O (stereo unspecified),·,·,-1.3,-3.5,12.6,·
O=C(CS(=O)c1ccc(C(F)(F)F)cc1[N+](=O)[O-])Oc1ccccc1 (stereo unspecified),0.7,-11.5,9.2*,76.8*,-26.4,-18.4
Cc1cc(C)c2c(=O)n(CC(=O)N3CCC(N4CCCCC4)CC3)sc2n1,-1.7,-9.4,-0.5,-6.7,-2.4,11.2
O=C(c1cccc(S(=O)(=O)N2CCc3ccccc3C2)c1)N1CCN(c2ccc(O)cc2)CC1,-28.8,19.6,0.7,155.5*,-5.3,·
C/C(=N\NC(=O)CN1CCN(c2ccc(F)cc2)CC1)c1ccco1,0.4,-20.3,0.5,8.6,4.7,1.9
CC(NC(=O)COC(=O)c1ccc2c(c1)S(=O)(=O)N=C1CCCCCN12)C12CC3CC(CC(C3)C1)C2 (stereo unspecified),-14.7,0.7,7.2*,11.2,46.8,8.7
